Test results reported in ChEMBL document CHEMBL4765378, “Discovery of simplified benzazole fragments derived from the marine benzosceptrin B as necroptosis inhibitors involving the receptor interacting protein Kinase-1” (Eur J Med Chem, 2020).
Active and inactive are the calls of the source. The rule behind the calls is not given here.

Legend:
[1] = target: T1, Receptor-interacting serine/threonine-protein kinase 1 (Homo sapiens) (UniProt Q13546); assay: Inhibition of RIPK1 in human FADD-deficient Jurkat I 2.1 cells assessed as protection against TNFalpha-induced necroptosis by measuring remaining viable cells at 10 uM measured after 24 hrs by MTS assay relative to TNFalpha; type: cell-based
T1 sequence (whole entry): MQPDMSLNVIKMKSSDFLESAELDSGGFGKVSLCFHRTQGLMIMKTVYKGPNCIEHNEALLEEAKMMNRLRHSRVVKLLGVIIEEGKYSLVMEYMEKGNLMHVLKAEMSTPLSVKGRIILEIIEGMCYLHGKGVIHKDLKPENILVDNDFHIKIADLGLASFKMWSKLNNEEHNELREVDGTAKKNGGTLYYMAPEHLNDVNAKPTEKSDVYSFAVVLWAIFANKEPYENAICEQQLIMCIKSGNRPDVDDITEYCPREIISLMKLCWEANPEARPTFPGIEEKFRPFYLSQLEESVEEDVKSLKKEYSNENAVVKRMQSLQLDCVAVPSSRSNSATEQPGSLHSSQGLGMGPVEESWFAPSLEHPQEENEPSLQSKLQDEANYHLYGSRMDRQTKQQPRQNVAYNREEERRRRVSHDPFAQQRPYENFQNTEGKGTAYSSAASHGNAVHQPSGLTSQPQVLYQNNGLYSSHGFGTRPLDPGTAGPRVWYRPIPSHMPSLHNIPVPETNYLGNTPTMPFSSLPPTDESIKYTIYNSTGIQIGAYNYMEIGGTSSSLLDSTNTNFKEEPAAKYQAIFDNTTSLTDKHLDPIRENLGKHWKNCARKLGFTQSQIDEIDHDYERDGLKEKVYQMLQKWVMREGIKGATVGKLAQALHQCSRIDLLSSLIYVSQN
In short: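 FADD-deficient Jurkat cells co-treated 24 h with 10 ng/ml human recombinant TNF-α and 10 μM compound; MTS viability normalized to DMSO control (100%); protection delta = viability with TNF-α plus compound minus viability with TNF-α alone (negative if toxic); n = 3.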

[2] = target: T1, Receptor-interacting serine/threonine-protein kinase 1 (Homo sapiens); assay: (§1) Inhibition of recombinant human RIPK1 kinase domain (8 to 322 residues) using myelin basic protein as substrate measured after 120 mins by [gamma-32P]ATP based scintillation counting method
[3] = target: T2, Receptor-interacting serine/threonine-protein kinase 1 (Homo sapiens, UniProt Q13546); assay: as §1
T2 sequence (Q13546 whole entry): T1 sequence (whole entry)

Jurkat [4] = assay: Protection against TRAIL-induced apoptosis in human Jurkat assessed as increase in cell viability at 0.1 to 50 uM measured after 24 hrs by MTS assay; type: functional, cell-based; details: dose 0.1-50 µM
In short: (§2)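 Jurkat wild-type cells treated with TRAIL-Flag (20 ng/mL) or staurosporine (100 nM) together with increasing compound doses for 24 h; viability by MTS reduction as % of DMSO-treated cells; mean ± SD, n = 3.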

Jurkat [5] = assay: Protection against staurosporine-induced apoptosis in human Jurkat assessed as increase in cell viability at 0.1 to 50 uM measured after 24 hrs by MTS assay; type: functional, cell-based; details: dose 0.1-50 µM; in short: as §2
[6] = target: T3, Serine/threonine-protein kinase haspin (Homo sapiens, UniProt Q8TF76); assay: Inhibition of recombinant human HASPIN kinase domain (470 to 798 residues) expressed in bacterial expression system using histone H3(1-21) peptide as substrate by ADP-glo assay
T3 sequence (Q8TF76 whole entry): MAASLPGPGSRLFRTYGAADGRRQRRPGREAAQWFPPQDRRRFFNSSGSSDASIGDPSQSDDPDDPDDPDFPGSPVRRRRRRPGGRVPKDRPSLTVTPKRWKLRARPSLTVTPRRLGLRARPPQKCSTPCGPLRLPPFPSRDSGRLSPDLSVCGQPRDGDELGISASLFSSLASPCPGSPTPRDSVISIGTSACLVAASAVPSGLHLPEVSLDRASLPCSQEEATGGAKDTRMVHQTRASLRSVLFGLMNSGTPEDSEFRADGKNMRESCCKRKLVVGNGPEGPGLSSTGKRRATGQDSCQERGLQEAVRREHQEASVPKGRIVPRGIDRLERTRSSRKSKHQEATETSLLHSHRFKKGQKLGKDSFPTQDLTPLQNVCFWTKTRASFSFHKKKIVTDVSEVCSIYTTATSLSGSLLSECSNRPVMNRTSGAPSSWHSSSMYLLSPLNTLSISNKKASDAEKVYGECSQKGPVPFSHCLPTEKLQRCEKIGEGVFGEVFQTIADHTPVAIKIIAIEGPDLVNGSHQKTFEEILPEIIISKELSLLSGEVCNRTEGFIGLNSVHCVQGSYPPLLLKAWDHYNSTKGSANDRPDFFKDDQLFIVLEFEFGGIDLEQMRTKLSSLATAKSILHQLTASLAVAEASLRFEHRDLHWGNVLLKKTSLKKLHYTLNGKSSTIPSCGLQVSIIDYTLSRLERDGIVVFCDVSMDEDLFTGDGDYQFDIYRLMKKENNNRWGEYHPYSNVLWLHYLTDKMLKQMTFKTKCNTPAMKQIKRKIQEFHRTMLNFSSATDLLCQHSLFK

[7] = target: Serine/threonine-protein kinase pim-1 (Homo sapiens, UniProt P11309); assay: Inhibition of recombinant human PIM1 expressed in bacterial expression system using histone H1 as substrate by ADP-glo assay
Sequence of Serine/threonine-protein kinase pim-1 (P11309 whole entry): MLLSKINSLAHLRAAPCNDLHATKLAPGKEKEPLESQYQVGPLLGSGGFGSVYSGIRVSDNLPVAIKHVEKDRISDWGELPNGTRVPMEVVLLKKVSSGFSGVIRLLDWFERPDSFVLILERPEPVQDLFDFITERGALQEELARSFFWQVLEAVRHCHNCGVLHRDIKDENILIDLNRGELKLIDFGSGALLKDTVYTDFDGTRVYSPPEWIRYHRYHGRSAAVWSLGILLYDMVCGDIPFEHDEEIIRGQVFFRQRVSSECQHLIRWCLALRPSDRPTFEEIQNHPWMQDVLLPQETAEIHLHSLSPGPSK

Aurora kinase B = Aurora kinase B (Homo sapiens, UniProt Q96GD4); assay: Inhibition of recombinant human AURKB expressed in baculovirus infected Sf9 insect cells using myelin basic protein as substrate by ADP-Glo assay
Sequence of Aurora kinase B (Q96GD4 whole entry): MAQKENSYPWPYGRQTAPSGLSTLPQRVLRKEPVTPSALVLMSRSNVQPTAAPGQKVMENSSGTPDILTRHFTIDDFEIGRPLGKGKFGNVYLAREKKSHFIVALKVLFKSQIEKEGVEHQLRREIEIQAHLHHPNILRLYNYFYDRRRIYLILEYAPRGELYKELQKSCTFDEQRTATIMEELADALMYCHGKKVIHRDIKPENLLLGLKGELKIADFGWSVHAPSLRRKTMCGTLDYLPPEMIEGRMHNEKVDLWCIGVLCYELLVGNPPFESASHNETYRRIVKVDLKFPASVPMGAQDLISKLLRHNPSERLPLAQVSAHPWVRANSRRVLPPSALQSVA

[8] = Cytotoxicity against human FADD-deficient Jurkat I 2.1 cells assessed as reduction in cell viability at >25 uM measured after 24 hrs by MTS assay; type: cell-based; details: jurkat i 2.1, 24 h

CCCCNc1nc2cc([N+](=O)[O-])ccc2s1
Activity [1]: 56.1% | inhibition [2]: Dose-dependent effect | IC50 [3]: 2.89 µM | Activity (Jurkat [4]): inactive | Activity (Jurkat [5]): inactive | IC50 [6]: > 10 µM | IC50 [7]: > 10 µM | IC50 (Aurora kinase B): > 10 µM

CCCCNc1nc2ccc([N+](=O)[O-])cc2[nH]1
Activity [1]: 56.9% | Activity [8]: Toxic | inhibition [2]: Dose-dependent effect | IC50 [3]: 12.1 µM | IC50 [6]: > 10 µM | IC50 [7]: > 10 µM | IC50 (Aurora kinase B): > 10 µM
